Data taken from ChEMBL document CHEMBL1138664, “Discovery of the pyrrolo[2,1-f][1,2,4]triazine nucleus as a new kinase inhibitor template” (J Med Chem, 2004).

Legend:
[1] = molecular target: Vascular endothelial growth factor receptor (Homo sapiens, UniProt P17948+P35916+P35968); test: Inhibition of VEGF-stimulated human umbilical vein endothelial cell proliferation; format: functional, cell-based
In short: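 HUVECs under passage 3, plated 2 × 10^3/well in minimal medium with 1% heat-inactivated FBS on collagen IV; after 24 h, VEGF 80 ng/mL and serial compound dilutions; 3H-thymidine pulse (0.5 µCi) at 48 h for 24 h. IC50 as concentration halving thymidine uptake relative to untreated VEGF-stimulated cells.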

[2] = molecular target: Vascular endothelial growth factor receptor 2 (Homo sapiens, UniProt P35968); test: In vitro inhibition of Vascular endothelial growth factor receptor 2
Chain of Vascular endothelial growth factor receptor 2 (P35968 whole entry): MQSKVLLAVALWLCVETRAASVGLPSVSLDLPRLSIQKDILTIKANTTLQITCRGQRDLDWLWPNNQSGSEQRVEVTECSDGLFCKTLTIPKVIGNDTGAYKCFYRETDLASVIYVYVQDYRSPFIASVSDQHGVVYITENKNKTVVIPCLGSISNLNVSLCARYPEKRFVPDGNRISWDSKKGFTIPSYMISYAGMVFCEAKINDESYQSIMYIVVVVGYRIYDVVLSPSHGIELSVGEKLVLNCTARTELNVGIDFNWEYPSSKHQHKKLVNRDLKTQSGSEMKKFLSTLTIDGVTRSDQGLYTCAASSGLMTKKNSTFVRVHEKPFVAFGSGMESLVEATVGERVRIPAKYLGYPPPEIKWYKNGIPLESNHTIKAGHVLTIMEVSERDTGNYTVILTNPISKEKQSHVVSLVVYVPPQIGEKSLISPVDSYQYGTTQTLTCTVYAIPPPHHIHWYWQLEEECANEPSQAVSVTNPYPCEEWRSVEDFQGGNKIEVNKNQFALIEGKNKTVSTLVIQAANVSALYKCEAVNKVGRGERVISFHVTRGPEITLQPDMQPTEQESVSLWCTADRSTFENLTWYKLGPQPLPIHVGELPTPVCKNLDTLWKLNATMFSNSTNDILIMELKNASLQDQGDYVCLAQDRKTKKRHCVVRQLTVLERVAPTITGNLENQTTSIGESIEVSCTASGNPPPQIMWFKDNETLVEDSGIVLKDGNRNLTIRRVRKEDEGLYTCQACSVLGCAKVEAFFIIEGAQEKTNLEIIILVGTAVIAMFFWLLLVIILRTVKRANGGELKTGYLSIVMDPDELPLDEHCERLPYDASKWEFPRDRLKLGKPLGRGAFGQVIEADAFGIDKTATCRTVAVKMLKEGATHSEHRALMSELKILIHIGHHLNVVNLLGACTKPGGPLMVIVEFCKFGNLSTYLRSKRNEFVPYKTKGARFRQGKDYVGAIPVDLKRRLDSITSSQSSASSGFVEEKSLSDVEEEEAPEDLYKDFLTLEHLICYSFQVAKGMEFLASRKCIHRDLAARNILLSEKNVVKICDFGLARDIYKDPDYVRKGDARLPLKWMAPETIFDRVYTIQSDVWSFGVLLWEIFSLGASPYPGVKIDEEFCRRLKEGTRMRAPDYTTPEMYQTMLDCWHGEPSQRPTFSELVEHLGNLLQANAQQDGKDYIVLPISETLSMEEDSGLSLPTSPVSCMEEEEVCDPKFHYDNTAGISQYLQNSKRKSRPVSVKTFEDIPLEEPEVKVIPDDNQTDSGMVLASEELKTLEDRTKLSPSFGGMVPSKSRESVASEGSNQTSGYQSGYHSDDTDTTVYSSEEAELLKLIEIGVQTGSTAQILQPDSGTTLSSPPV

[3] = Compound was tested for its inhibitory effect on the proliferation of the colon adenocarcinoma cell line DiFi; conditions: Homo sapiens
[4] = molecular target: Epidermal growth factor receptor and ErbB2 (HER1 and HER2) (Homo sapiens, UniProt P04626+P00533); test: Inhibition of EGF-stimulated human umbilical vein endothelial cell proliferation; format: functional, cell-based
In short: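 Primary HUVECs (passage ≤3) seeded 2 × 10^3/well on collagen IV in minimal medium, 1% heat-inactivated FBS, 24 h; compound dilutions added with EGF 5 ng/mL; 48 h later 3H-thymidine 0.5 µCi, further 24 h. IC50 = concentration giving 50% less tritium incorporation than untreated EGF-stimulated cells, from dose-response curves.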

[5] = molecular target: Epidermal growth factor receptor (Homo sapiens, UniProt P00533); test: In vitro inhibition of Epidermal growth factor receptor
Chain of Epidermal growth factor receptor (P00533 whole entry): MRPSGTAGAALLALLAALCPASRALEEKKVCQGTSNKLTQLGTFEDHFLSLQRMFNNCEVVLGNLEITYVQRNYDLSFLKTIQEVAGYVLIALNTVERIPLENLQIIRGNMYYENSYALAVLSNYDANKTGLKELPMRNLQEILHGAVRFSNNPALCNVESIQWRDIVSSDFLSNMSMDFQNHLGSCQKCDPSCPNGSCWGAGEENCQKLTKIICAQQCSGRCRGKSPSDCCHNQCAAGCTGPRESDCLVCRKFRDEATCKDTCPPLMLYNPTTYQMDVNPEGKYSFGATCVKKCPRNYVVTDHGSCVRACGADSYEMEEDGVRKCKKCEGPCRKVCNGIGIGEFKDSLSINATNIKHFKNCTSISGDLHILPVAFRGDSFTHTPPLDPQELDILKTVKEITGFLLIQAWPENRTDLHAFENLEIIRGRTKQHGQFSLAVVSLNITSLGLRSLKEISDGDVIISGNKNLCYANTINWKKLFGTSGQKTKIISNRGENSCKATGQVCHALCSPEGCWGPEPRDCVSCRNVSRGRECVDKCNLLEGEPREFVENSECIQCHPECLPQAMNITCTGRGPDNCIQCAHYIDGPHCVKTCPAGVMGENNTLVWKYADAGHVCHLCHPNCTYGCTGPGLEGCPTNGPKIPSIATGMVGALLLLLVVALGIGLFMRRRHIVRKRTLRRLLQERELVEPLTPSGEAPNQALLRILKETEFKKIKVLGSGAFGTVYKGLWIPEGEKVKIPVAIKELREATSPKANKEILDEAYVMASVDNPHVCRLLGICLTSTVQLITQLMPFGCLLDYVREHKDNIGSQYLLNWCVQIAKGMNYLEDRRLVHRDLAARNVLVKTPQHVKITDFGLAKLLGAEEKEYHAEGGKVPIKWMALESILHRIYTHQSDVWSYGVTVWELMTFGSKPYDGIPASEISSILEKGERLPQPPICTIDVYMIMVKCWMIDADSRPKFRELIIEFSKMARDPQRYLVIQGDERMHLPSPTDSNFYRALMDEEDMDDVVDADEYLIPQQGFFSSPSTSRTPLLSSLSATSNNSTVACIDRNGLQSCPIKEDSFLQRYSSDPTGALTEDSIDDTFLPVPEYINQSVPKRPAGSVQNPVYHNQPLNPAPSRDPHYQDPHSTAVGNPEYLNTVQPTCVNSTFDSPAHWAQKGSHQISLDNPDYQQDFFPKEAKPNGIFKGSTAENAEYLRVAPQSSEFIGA

Compound | IC50 [1] | IC50 [2] | IC50 [4] | IC50 [5] | IC50 [3]
Cc1ccc2c(Nc3ccc(F)c(Cl)c3)ncnn12 | > 2.5 µM | > 2 µM | > 2.5 µM | 3.25 µM | > 10 µM
Fc1ccc(Nc2ncnn3cccc23)cc1Cl | > 2.5 µM | > 10 µM | 0.345 µM | 0.11 µM | 1.84 µM
Cc1cc2c(Nc3ccc(F)c(Cl)c3)ncnn2c1 | > 2.5 µM | > 2 µM | 0.509 µM | 0.15 µM | 1.6 µM
Cc1ccn2ncnc(Nc3ccc(F)c(Cl)c3)c12 | > 2.5 µM | > 10 µM | 0.602 µM | 0.1 µM | 3.06 µM

Stronger by IC50 [1], values ahead:

IC50 [1] | IC50 [2] | IC50 [4] | IC50 [5] | Compound | IC50 [3]
0.477 µM | > 10 µM | 0.101 µM | 29.4 µM | Cc1ccc(Nc2ncnn3c(C)ccc23)cc1O | > 10 µM
0.36 µM | 1.44 µM | – | 0.51 µM | Cc1ccc(Nc2ncnn3cccc23)cc1O | 10 µM
0.31 µM | 0.02 µM | – | 0.2 µM | Cc1ccc(Nc2ncnn3cc(C)c(C)c23)cc1O | > 10 µM
0.213 µM | 0.4 µM | 0.644 µM | 0.65 µM | Cc1cc2c(Nc3ccc(C)c(O)c3)ncnn2c1 | > 10 µM
0.098 µM | 0.06 µM | 0.27 µM | 0.34 µM | Cc1ccc(Nc2ncnn3ccc(C)c23)cc1O | > 10 µM
